Source: paper PMC9762201 (Current Research in Pharmacology and Drug Discovery, 2022)
Entries after “also recorded” stand apart in the source; their conditions may differ.

What was measured:
[1] = target: T1, α1A-AR (Homo sapiens, UniProt P35348); experiment: Total inositol phosphate assay in Rat-1 fibroblasts expressing α1A-AR; type: cell-based
T1 sequence (P35348 1-466): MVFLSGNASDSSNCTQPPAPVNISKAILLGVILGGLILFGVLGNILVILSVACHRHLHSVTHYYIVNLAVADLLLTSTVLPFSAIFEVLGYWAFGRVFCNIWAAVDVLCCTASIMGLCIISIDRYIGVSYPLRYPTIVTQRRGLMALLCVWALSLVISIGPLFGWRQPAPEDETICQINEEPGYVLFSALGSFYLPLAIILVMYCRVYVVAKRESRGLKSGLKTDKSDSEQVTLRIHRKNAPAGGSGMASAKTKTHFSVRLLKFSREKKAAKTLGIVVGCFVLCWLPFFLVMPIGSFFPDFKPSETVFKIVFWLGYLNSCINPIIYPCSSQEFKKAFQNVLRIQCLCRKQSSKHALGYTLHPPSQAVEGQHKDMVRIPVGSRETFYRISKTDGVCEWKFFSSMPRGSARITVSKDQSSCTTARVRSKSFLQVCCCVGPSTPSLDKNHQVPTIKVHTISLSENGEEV

[2] = tested on: α1B-AR; experiment: cAMP assay in Rat-1 fibroblasts expressing α1B-AR; type: cell-based; details: Cmpd-3 10^−7 to 10^−5 M
Method in brief: (§1)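 Rat-1 fibroblasts expressing one α1-AR subtype were plated serum-free at about 2.4 x 10^4 cells/well and rested overnight. They were preincubated 2 h at 37 °C with 10 μM propranolol, 0.1 μM rauwolscine and test compound. IBMX (100–200 μM) and NE or Epi were then added for 2 h, either as an agonist dose-response or at a fixed 10^-4 M. Cells were extracted in 0.1 M HCl for 20 min at RT, centrifuged at 1000 g, and cAMP was measured by EIA.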

[3] = target: T2, α1D-AR (Homo sapiens, UniProt P25100); experiment: cAMP assay in Rat-1 fibroblasts expressing α1D-AR; type: cell-based; details: Cmpd-3 10^−6, 10^−5 M
T2 sequence (P25100 1-572): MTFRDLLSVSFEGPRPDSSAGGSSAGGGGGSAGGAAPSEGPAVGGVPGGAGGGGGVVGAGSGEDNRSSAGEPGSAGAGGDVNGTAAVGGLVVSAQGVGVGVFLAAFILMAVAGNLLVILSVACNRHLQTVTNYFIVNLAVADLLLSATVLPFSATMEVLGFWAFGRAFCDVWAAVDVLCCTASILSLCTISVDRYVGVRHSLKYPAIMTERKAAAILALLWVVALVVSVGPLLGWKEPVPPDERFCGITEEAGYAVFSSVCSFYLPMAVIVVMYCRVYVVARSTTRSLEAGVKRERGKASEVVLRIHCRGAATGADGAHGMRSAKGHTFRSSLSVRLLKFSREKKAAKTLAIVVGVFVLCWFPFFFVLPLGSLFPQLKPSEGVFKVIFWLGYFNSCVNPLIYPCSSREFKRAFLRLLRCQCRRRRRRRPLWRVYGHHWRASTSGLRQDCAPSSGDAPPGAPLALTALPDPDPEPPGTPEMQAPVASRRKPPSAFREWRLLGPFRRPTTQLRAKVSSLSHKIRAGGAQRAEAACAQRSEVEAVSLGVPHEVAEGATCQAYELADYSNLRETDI
Method in brief: as §1

[4] = tested on: α1B-AR; experiment: Total inositol phosphate assay, cells expressing α1B-AR; type: cell-based; details: data not shown
Method in brief: (§2)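 Cells expressing a single α1-AR subtype were seeded in DMEM at about 5 x 10^4 cells/well and rested overnight at 37 °C. They were labelled overnight with 3H-inositol, washed, and placed in serum-free DMEM with 10 mM LiCl (final) for 1 h. NE or Epi (one dose per well) plus test compound at one or several concentrations were added for 1 h at 37 °C. Total inositol phosphates were measured by anion-exchange chromatography.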

[5] = target: T1, α1A-AR; type: binding
[6] = tested on: 3XTG mice; details: 2.6 mg/kg, q.d., PO, 3 or 6 months, ref Perez, 2021b; cited from earlier work
[7] = target: T3, α2A-AR (Homo sapiens, UniProt P08913); type: binding; details: Cos-1 membranes
T3 sequence (P08913 1-465): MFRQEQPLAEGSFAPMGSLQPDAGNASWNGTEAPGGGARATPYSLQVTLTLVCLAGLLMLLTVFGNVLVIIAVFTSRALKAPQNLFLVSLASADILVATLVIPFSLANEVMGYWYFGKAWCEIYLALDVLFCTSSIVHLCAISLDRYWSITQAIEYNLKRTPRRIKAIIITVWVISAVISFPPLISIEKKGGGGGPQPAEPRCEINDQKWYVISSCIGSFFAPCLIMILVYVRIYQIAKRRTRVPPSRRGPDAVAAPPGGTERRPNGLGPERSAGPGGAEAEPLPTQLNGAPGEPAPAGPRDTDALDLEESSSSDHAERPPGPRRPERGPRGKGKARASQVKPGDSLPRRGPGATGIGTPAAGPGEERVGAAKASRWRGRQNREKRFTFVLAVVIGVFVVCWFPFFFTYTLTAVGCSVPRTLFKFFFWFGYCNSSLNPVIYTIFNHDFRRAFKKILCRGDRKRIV

[8] = tested on: α1B-AR; type: binding; details: 0.5 mM GTP
[9] = target: T2, α1D-AR; experiment: Total inositol phosphate assay, cells expressing α1D-AR; type: cell-based; details: data not shown
Method in brief: as §2

[10] = target: 5-HT7A (Homo sapiens, UniProt P34969); experiment: Psychoactive Drug Screening program GPCR binding screen, 5-HT7A
5-HT7A, sequence (P34969 1-445 isoform P34969-2): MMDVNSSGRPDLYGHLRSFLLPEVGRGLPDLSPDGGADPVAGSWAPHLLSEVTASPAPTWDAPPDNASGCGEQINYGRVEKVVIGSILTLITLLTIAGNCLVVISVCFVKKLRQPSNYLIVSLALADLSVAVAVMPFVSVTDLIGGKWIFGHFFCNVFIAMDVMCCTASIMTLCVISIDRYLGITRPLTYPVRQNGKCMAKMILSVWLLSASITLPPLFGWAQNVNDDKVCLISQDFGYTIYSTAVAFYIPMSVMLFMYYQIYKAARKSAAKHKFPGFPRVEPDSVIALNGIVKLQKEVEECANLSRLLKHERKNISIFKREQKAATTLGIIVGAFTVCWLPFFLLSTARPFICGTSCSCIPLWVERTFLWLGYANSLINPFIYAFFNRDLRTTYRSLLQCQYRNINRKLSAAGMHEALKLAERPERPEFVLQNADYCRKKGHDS

[11] = target: T2, α1D-AR; type: binding
[12] = target: T1, α1A-AR; experiment: 3H-NE binding potentiation, membranes from Rat-1 fibroblasts expressing α1A-AR
[13] = tested on: phosphorylation of CREB at Ser133; experiment: p-CREB; type: cell-based; details: 10^−8 M; NE 10^−4 M; propranolol and rauwolscine present
[14] = 2.6 mg/kg, q.d., PO; 3 or 6 months of dosing; 3XTG mice; ref Perez, 2021b; cited from earlier work
[15] = tested on: α1A-AR; experiment: cAMP assay and PAM assay in Rat-1 fibroblasts expressing α1A-AR; type: cell-based
[16] = compound 10^−5 M, absence of GTP, 125I-HEAT

fraction of receptor in the high affinity state of NE in presence of compound ([5]; compound 10^−5 M, absence of GTP): 55%
effect on binding profile of Epi at α1A-AR [5, 16]: no effect
extent of inhibition of 3H-RX821002 binding at α2A-AR [7]: fully inhibited
effect on NE or Epi-mediated IP signal at α1D-AR [9]: no effect
Ki [10]: 6 µM
Ki [11]: 30 µM
difference in binding selectivity between the α1-AR subtypes ([11]; α1A-AR versus α1B-/α1D-AR): 1000 fold
EC50 [12]: 0.0001 µM
Compound: CC(C)Cc1c(OCC2=NCCN2)cccc1N(C)S(C)(=O)=O.Cl [Cmpd-3, N-(3-((4,5-Dihydro-1H-imidazol-2-yl)methoxy)-2-isobutylphenyl)-N-methylmethanesulfonamide hydrochloride]
effect on Epi-mediated inositol phosphate signal at α1A-AR [1]: no effect; also recorded: does not affect
effect on NE-mediated inositol phosphate signal at α1A-AR [1]: no effect; also recorded: does not affect
intrinsic (basal) agonist activity, inositol phosphate ([1]; compound alone, dose-response): cannot stimulate; also recorded: do not show any basal activity
effect on NE or Epi-mediated cAMP response at α1B-AR [2]: no effect; also recorded: does not change the potency or the Emax
effect on NE or Epi-mediated cAMP response at α1D-AR [3]: no effect; also recorded: does not change the potency or the Emax
effect on NE or Epi-mediated IP signal at α1B-AR [4]: no effect
extent of inhibition of 125I-HEAT binding at α1A-AR ([5]; 0.5 mM GTP): could not fully inhibit; also recorded: incomplete inhibition
effect on NE binding at α1A-AR [5, 16]: stabilizes the high affinity binding site of NE
effect on long-term potentiation and cognitive behavior [6]: statistically increased
binding at α1B-AR (125I-HEAT competition) [8]: did not display any binding; also recorded: does not bind
effect on NE-mediated p-CREB levels [13]: significantly potentiated; also recorded: increases
effect on systolic blood pressure [14]: failed to change
effect on Epi-mediated cAMP response at α1A-AR ([15]; Epi dose-response, propranolol and rauwolscine present): did not affect
PAM activity (NE-mediated cAMP potentiation, PAM assay) ([15]; NE 10^−4 M held constant, compound dose-response): display PAM effect
effect on NE-mediated cAMP response at α1A-AR ([15]; NE dose-response, propranolol and rauwolscine present): potentiated; also recorded: increases the Emax
intrinsic (basal) agonist activity, cAMP ([15]; compound alone, dose-response): cannot stimulate; also recorded: do not show any basal activity
